Experiment [1] has as its system Mus musculus. Kind of experiment: Antiobesity activity in high fat diet-induced obese Ptpn1fl/fl/Ptpn2fl/fl null C57BL/6 mouse assessed as hypophagia at 100 ug/kg, ip for 10 consecutive days. It is filed as functional, organism-based.
In experiment [2] the target is T1, Tyrosine-protein phosphatase non-receptor type 1 (Homo sapiens) (UniProt P18031).
T1 sequence (whole entry): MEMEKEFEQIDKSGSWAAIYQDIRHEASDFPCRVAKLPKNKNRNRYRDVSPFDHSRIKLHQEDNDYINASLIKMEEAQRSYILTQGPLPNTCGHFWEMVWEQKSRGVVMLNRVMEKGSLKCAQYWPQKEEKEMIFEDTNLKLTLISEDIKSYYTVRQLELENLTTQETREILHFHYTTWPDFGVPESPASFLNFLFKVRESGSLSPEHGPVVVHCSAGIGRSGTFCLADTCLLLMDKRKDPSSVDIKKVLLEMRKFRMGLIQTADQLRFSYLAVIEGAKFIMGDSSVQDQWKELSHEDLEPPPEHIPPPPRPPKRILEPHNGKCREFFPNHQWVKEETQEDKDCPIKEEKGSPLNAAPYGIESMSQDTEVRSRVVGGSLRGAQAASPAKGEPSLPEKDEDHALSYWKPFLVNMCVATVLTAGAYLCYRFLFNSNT
As to the kind of experiment: Non competitive inhibition of human N-terminal His6-tagged PTP1B catalytic domain (1 to 393 residues) expressed in Escherichia coli strain Rosetta2 (DE3) using DiFMUP as substrate preincubated for 10 mins followed by substrate addition and measured after 10 mins by Michaelis-Menten plot analysis.

Experiment [3] has as its target T1, Tyrosine-protein phosphatase non-receptor type 1 (Homo sapiens). Kind of experiment: Inhibition of human N-terminal His6-tagged PTP1B catalytic domain (1 to 393 residues) expressed in Escherichia coli strain Rosetta2 (DE3) up to 500 uM using pNPP as substrate preincubated for 10 mins followed by substrate addition and measured after 10 mins by […].

Experiment [4] addresses T2, Tyrosine-protein phosphatase non-receptor type 1 (Homo sapiens, UniProt P18031).
T2 sequence (P18031 whole entry): T1 sequence (whole entry)
As to the kind of experiment: Binding affinity to human N-terminal His6-tagged PTP1B catalytic domain (1 to 298 residues) expressed in Escherichia coli strain Rosetta2 (DE3) assessed as dissociation rate constant […].

Experiment [5] deals with T3, Tyrosine-protein phosphatase non-receptor type 2 (Homo sapiens) (UniProt P17706).
T3 sequence (whole entry): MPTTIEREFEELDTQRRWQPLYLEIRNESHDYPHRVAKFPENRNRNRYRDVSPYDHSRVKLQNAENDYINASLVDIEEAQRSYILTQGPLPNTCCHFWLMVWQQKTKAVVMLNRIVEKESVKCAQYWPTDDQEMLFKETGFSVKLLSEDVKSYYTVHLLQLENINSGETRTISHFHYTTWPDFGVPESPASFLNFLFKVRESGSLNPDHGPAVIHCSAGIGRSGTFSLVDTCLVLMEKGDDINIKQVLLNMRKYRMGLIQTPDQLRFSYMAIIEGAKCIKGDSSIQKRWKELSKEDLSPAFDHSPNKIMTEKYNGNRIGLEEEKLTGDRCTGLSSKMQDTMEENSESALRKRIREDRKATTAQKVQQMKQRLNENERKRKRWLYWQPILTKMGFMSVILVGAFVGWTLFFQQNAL
As to the kind of experiment: Inhibition of human N-terminal His6-tagged TCPTP catalytic domain (1 to 336 residues) expressed in Escherichia coli strain Rosetta2 (DE3) using DiFMUP as substrate preincubated for 10 mins followed by substrate addition and measured after 10 mins in presence of 0.1 mg/ml BSA by fluorescence assay. The procedure, abridged:
(§1)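 DiFMUP IC50 assay (1 nM enzyme, 10 min preincubation, substrate at Km, 37 °C, ex 358/em 455 nm), repeated as an aggregation check under three altered conditions: 10-fold enzyme (10 nM), 0.05% Tween 20, or 0.1 mg/mL BSA in buffer.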

A short description of experiment [6]: Inhibition of mouse LMPTP-B (1 to 158 residues) expressed in Escherichia coli strain BL21(DE3) using DiFMUP as substrate preincubated for 10 mins followed by substrate addition and measured after 10 mins by fluorescence assay. The essentials: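 Selectivity panel on enzymes expressed in E. coli BL21(DE3), purified by nickel affinity then size exclusion. DiFMUP fluorescence assay run as for PTP1B/TCPTP, with per-enzyme conditions in a supplementary table; nonlinear regression for IC50; three independent experiments.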

In experiment [7] the target is Phosphatidylinositol 3,4,5-trisphosphate 3-phosphatase and dual-specificity protein phosphatase PTEN (Homo sapiens, UniProt P60484). As to the kind of experiment: Inhibition of human PTEN (1 to 403 residues) expressed in Escherichia coli strain BL21(DE3) using DiFMUP as substrate preincubated for 10 mins followed by substrate addition and measured after 10 mins by fluorescence assay.
Sequence of Phosphatidylinositol 3,4,5-trisphosphate 3-phosphatase and dual-specificity protein phosphatase PTEN (P60484 whole entry, the tested form may be a part): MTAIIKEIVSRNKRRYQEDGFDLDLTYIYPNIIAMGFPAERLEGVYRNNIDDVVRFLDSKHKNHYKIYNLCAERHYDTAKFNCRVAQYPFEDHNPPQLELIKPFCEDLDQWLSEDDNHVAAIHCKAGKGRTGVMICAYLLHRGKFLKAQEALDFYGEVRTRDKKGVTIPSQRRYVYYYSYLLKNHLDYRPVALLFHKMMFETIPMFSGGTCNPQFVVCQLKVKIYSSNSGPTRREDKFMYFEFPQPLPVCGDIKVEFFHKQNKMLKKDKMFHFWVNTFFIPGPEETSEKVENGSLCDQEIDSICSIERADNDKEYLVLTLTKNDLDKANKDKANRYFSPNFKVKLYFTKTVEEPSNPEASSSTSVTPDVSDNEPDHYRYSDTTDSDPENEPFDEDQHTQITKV

The test system of experiment [8] is Mus musculus. As to the kind of experiment: Antiobesity activity in high fat diet-induced obese Ptpn1fl/fl null C57BL/6 mouse treated with rAAV-CMV-Cre-GFP for deletion of PTP1B assessed as reduction in body weight at 100 ug/kg, ip for 10 consecutive days. The experiment is classed as functional, organism-based. The procedure, abridged:
(§2)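 Male Ptpn1fl/fl, Ptpn2fl/fl or double-floxed mice: chow 8 weeks, then high-fat diet (45% energy from fat) 12 weeks. Bilateral intra-ARC stereotaxic injection of rAAV-CMV-Cre-GFP or rAAV-CMV-GFP, 100 nL/side. After 2 weeks recovery, vehicle or 100 μg/kg ip daily at 6 pm for 10 days; body weight tracked; two-way repeated-measures ANOVA with Tukey test; means ± SEM.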

Experiment [9] has as its system Mus musculus. As to the kind of experiment: Antiobesity activity in high fat diet-induced obese Ptpn1fl/fl null C57BL/6 mouse treated with rAAV-CMV-Cre-GFP for deletion of TCPTP assessed as reduction in body weight at 100 ug/kg, ip for 10 consecutive days. The experiment is classed as functional, organism-based. The essentials: as §2
In experiment [10] the test system is Mus musculus. Kind of experiment: Antiobesity activity in high fat diet-induced obese Ptpn1fl/fl null C57BL/6 mouse treated with rAAV-CMV-Cre-GFP for deletion of PTP1B and TCPTP assessed as reduction in body weight at 100 ug/kg, ip for 10 consecutive days. The experiment is classed as functional, organism-based.
The target of experiment [11] is T1, Tyrosine-protein phosphatase non-receptor type 1 (Homo sapiens). As to the kind of experiment: Inhibition of human N-terminal His6-tagged PTP1B catalytic domain (1 to 393 residues) expressed in Escherichia coli strain Rosetta2 (DE3) using DiFMUP as substrate preincubated for 10 mins followed by substrate addition and measured after 10 mins in presence of 10 fold higher enzyme concentration by fluorescence assay. The procedure, abridged: as §1

For experiment [12], the target named is T3, Tyrosine-protein phosphatase non-receptor type 2 (Homo sapiens). As to the kind of experiment: Inhibition of human N-terminal His6-tagged TCPTP catalytic domain (1 to 336 residues) expressed in Escherichia coli strain Rosetta2 (DE3) using DiFMUP as substrate preincubated for 10 mins followed by substrate addition and measured after 10 mins in presence of 10 fold higher enzyme concentration by fluorescence assay. The procedure, abridged:
as §1

Experiment [13] addresses T1, Tyrosine-protein phosphatase non-receptor type 1 (Homo sapiens). As to the kind of experiment: Binding affinity to human N-terminal His6-tagged PTP1B catalytic domain (1 to 298 residues) expressed in Escherichia coli strain Rosetta2 (DE3) by NMR spectroscopy. The procedure, abridged:
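100 μM 2H(~70%)/15N-labelled PTP1B1−298 in 100 mM d11-Tris pH 7.5, 75 mM NaCl, 10% D2O at 20 °C. Compound added to 250 μM (0.5% DMSO-d6); 1H,15N TROSY at 800 MHz against DMSO-only reference; amide chemical shift perturbations computed.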

Active and inactive are the calls of the source. The rule behind the calls is not given here. A value given as a limit tells only on which side of the number the result lay.

These results are taken from ChEMBL document CHEMBL4371044, “Celastrol Promotes Weight Loss in Diet-Induced Obesity by Inhibiting the Protein Tyrosine Phosphatases PTP1B and TCPTP in the Hypothalamus” (J Med Chem, 2018).

As a reminder, the IC50 is the concentration that inhibits the measured activity by half. Higher therefore signals lower potency. `CC1=C(O)C(=O)C=C2C1=CC=C1[C@@]2(C)CC[C@@]2(C)[C@@H]3C[C@](C)(C(=O)O)CC[C@]3(C)CC[C@]12C` [CELASTROL]: the outcome in experiment [1] and in experiment [13] was Active. For the same molecule, the inhibition result in experiment [2], in experiment [3], in experiment [5], in experiment [11] and in [12] was “Active” each time. Besides, the koff in [4] is recorded as 3.62 ×10⁻⁴ /s. For the same molecule, the values for the IC50 in [6] and in [7] were above 500 µM and 13.3 µM, respectively. The result in experiment [8], in experiment [9] and in experiment [10] was inactive.
